Several values for one entry are separate records, joined by “and”; a condition that tells them apart may be missing. Equal values may be shown once.
Tested on: HEK-293T
Test: Multiplex assay against HEK293T
Type: toxicity, cell-based
Settings: human, number of replicates 2
In short: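 Compound was added to live cells that had been stained at seeding with Hoechst33342, BioTracker Green Microtubule Cytoskeleton Dye, MitoTracker Red and Annexin V Alexa Fluor 680, and imaging followed on a CQ1 microscope at 37°C and 5% CO2. CellPathfinder machine-learning gating divided cells into Hoechst high-intensity objects or normal cells, normal cells into healthy, pyknosed or fragmented nuclei, and pyknosed cells into mitotic or apoptotic. Tubulin, mitochondrial-mass and membrane-permeability phenotypes are per cents of healthy-nucleus cells.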

[1] = 12 h, 1 µM, compound concentration 1 uM
[2] = 12 h, 10 µM, compound concentration 10 uM
[3] = 24 h, 1 µM, compound concentration 1 uM
[4] = 24 h, 10 µM, compound concentration 10 uM
[5] = 48 h, 1 µM, compound concentration 1 uM
[6] = 48 h, 10 µM, compound concentration 10 uM

CN1CCCN(C(=O)c2cccc(-c3ccc(/C=C4/C(=O)Nc5ccc(Cl)cc54)o3)c2)CC1
Population Apoptotic (%) [1]: 58% and 72%
Population Fragmented Nuclei (%) [1]: 4%
Population Healthy Nuclei (%) [1]: 88% and 86%
Population Hoechst High Intensity Objects (%) [1]: 6%
Population Membrane Permeable-Phenotype (%) [1]: 3% and 2%
Population Mitochondria Different-Phenotype (%) [1]: 8% and 12%
Population Mitotic Cells (%) [1]: 41% and 27%
Population Normal (%) [1]: 93%
Population Pyknosed Nuclei (%) [1]: 6% and 9%
Population Tubulin-Different-Phenotype (%) [1]: 60% and 45%
Total Cell Count [1]: 923 and 535
Population Apoptotic (%) [2]: 67% and 62%
Population Fragmented Nuclei (%) [2]: 2% and 1%
Population Healthy Nuclei (%) [2]: 86% and 92%
Population Hoechst High Intensity Objects (%) [2]: 5% and 6%
Population Membrane Permeable-Phenotype (%) [2]: 7% and 4%
Population Mitochondria Different-Phenotype (%) [2]: 38% and 32%
Population Mitotic Cells (%) [2]: 32% and 37%
Population Normal (%) [2]: 94% and 93%
Population Pyknosed Nuclei (%) [2]: 11% and 6%
Population Tubulin-Different-Phenotype (%) [2]: 94% and 96%
Total Cell Count [2]: 365 and 416
Population Apoptotic (%) [3]: 57% and 72%
Population Fragmented Nuclei (%) [3]: 7% and 6%
Population Healthy Nuclei (%) [3]: 86% and 85%
Population Hoechst High Intensity Objects (%) [3]: 9%
Population Membrane Permeable-Phenotype (%) [3]: 2% and 1%
Population Mitochondria Different-Phenotype (%) [3]: 1% and 3%
Population Mitotic Cells (%) [3]: 42% and 27%
Population Normal (%) [3]: 90%
Population Pyknosed Nuclei (%) [3]: 6% and 8%
Population Tubulin-Different-Phenotype (%) [3]: 18% and 20%
Total Cell Count [3]: 1009 and 610
Population Apoptotic (%) [4]: 64% and 56%
Population Fragmented Nuclei (%) [4]: 4% and 2%
Population Healthy Nuclei (%) [4]: 79% and 90%
Population Hoechst High Intensity Objects (%) [4]: 2% and 4%
Population Membrane Permeable-Phenotype (%) [4]: 7% and 8%
Population Mitochondria Different-Phenotype (%) [4]: 34% and 29%
Population Mitotic Cells (%) [4]: 35% and 43%
Population Normal (%) [4]: 97% and 95%
Population Pyknosed Nuclei (%) [4]: 16% and 7%
Population Tubulin-Different-Phenotype (%) [4]: 84% and 87%
Total Cell Count [4]: 402 and 421
Population Apoptotic (%) [5]: 43% and 64%
Population Fragmented Nuclei (%) [5]: 16% and 12%
Population Healthy Nuclei (%) [5]: 81% and 84%
Population Hoechst High Intensity Objects (%) [5]: 6% and 5%
Population Membrane Permeable-Phenotype (%) [5]: 0%
Population Mitochondria Different-Phenotype (%) [5]: 1% and 4%
Population Mitotic Cells (%) [5]: 56% and 35%
Population Normal (%) [5]: 93% and 94%
Population Pyknosed Nuclei (%) [5]: 2%
Population Tubulin-Different-Phenotype (%) [5]: 14% and 15%
Total Cell Count [5]: 1019 and 606
Population Apoptotic (%) [6]: 60% and 55%
Population Fragmented Nuclei (%) [6]: 6%
Population Healthy Nuclei (%) [6]: 46% and 55%
Population Hoechst High Intensity Objects (%) [6]: 7% and 3%
Population Membrane Permeable-Phenotype (%) [6]: 3% and 2%
Population Mitochondria Different-Phenotype (%) [6]: 50% and 38%
Population Mitotic Cells (%) [6]: 39% and 44%
Population Normal (%) [6]: 92% and 96%
Population Pyknosed Nuclei (%) [6]: 47% and 38%
Population Tubulin-Different-Phenotype (%) [6]: 77% and 76%
Total Cell Count [6]: 403 and 446

From ChEMBL document CHEMBL5303300, “EUbOPEN Chemogenomics Library - Multiplex” (2023)
